Read-outs that look alike come from different tables or passages of the source.
Tests used:
Caco-2 cell monolayers [1] = experiment: Dioxin transport and cellular association in dynamic gut-on-a-chip model; format: in vitro ADME, human; conditions: 24 h; for Mass balance (sum of AP, BL compartments and cellular fraction): Chip, 0.2 ng/mL each congener, n = 3
Procedure, shortened: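 Caco-2 seeded at 75 000 cells per cm2 on a porous polyester membrane clamped between glass slides. Cells attached 72 h without flow, then both sides were perfused 7 days at 25 μL h−1 with 10 mM-bicarbonate DMEM+ at 37 °C. Apical medium then carried 17 congeners (0.2 ng mL−1 each, 1% DMSO) for 24 h. Compartment eluents, hexane rinses and trypsinised, freeze–thaw-lysed cells were analysed by GC-HRMS.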

Caco-2 cell monolayers [2] = experiment: Dioxin transport and cellular association in static Transwell model; format: in vitro ADME, human; conditions: 24 h; for Mass balance (sum of AP, BL compartments and cellular fraction): Transwell, 0.2 ng/mL mixture, n = 3
Procedure, shortened: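 Caco-2 seeded at 40 000 cells per cm2 on 12-well polyester Transwell inserts (0.4 μm pores, 1.12 cm2) in DMEM+, with medium changed every other day for 21 days. Apical side received DMEM+ with 0.2 ng mL−1 dioxin mixture (1% DMSO); basolateral side received plain DMEM+; exposure 24 h. Both compartments' medium, hexane rinses and trypsinised, freeze–thaw-lysed cells were analysed by GC-HRMS.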

[3] = predicted; octanol/water; cited from earlier work
Caco-2 cell monolayer = conditions: 24 h; 2.5 nM 2,3,7,8-TCDD; cited from earlier work
Caco-2 cells = conditions: 90 minutes exposure to 3.4 × 10^−2 μCi mL^−1 U-14C-TCDD; cited from earlier work
[4] = cited from earlier work
[5] = dynamic model (chip), 0.2 ng/mL
[6] = static model (Transwell), 0.2 ng/mL

SMILES | Mass balance (sum of AP, BL compartments and cellular fraction) (Caco-2 cell monolayers [1]) [%] | Mass balance (sum of AP, BL compartments and cellular fraction) (Caco-2 cell monolayers [2]) [%] | log P [3] | other results
Clc1cc2c(c(Cl)c1Cl)Oc1c(Cl)c(Cl)c(Cl)c(Cl)c1O2 [1,2,3,4,6,7,8-HpCDD] | 97 ± 7 | 83 ± 2 | – | –
Clc1cc2c(oc3c(Cl)c(Cl)c(Cl)c(Cl)c32)c(Cl)c1Cl [1,2,3,4,6,7,8-HpCDF] | 97 ± 5 | 93 ± 1 | 7.9 | –
Clc1cc2oc3c(Cl)c(Cl)c(Cl)c(Cl)c3c2c(Cl)c1Cl [1,2,3,4,7,8,9-HpCDF] | 97 ± 7 | 83 ± 2 | – | –
Clc1cc2oc3c(Cl)c(Cl)c(Cl)c(Cl)c3c2cc1Cl [1,2,3,4,7,8-HxCDF] | 97 ± 7 | 85 ± 2 | 6.9 | –
Clc1cc2c(c(Cl)c1Cl)Oc1cc(Cl)c(Cl)c(Cl)c1O2 [1,2,3,6,7,8-HxCDD] | 92 ± 5 | 92 ± 1 | 7.4 | –
Clc1cc2c(oc3cc(Cl)c(Cl)c(Cl)c32)c(Cl)c1Cl [1,2,3,6,7,8-HxCDF] | 94 ± 5 | 93 ± 1 | 6.9 | –
Clc1cc2c(c(Cl)c1Cl)Oc1c(cc(Cl)c(Cl)c1Cl)O2 [1,2,3,7,8,9-HxCDD] | 93 ± 5 | 93 ± 1 | 7.4 | Relative amount in the cellular fraction (of total exposure) (Caco-2 cell monolayers [1]; [5]): 33%; Relative amount in the cellular fraction (of total exposure) (Caco-2 cell monolayers [2]; [6]): 22.5%
Clc1cc2oc3cc(Cl)c(Cl)c(Cl)c3c2c(Cl)c1Cl [1,2,3,7,8,9-HxCDF] | 91 ± 6 | 84 ± 2 | 7.4 | –
Clc1cc2c(oc3c(Cl)c(Cl)c(Cl)cc32)c(Cl)c1Cl [2,3,4,6,7,8-HxCDF] | 97 ± 7 | 87 ± 2 | 7.1 | –
Clc1cc2c(cc1Cl)Oc1cc(Cl)c(Cl)cc1O2 [2,3,7,8-TCDD, 2,3,7,8-tetrachlorodibenzo-p-dioxin] | 85 ± 5 | 81 ± 2 | – | Relative amount in the cellular fraction (of total exposure) (Caco-2 cell monolayers [1]; [5]): ~56%; Transport across the monolayer (basal side compared to total exposed amount) (Caco-2 cell monolayers [1]; [5]): 3%; Relative amount in the cellular fraction (of total exposure) (Caco-2 cell monolayers [2]; [6]): approximately 39%; Transport across the monolayer (basal side compared to total exposed amount) (Caco-2 cell monolayers [2]; [6]): 3%; Transported across the Caco-2 cell monolayer (Caco-2 cell monolayer): 15%; Apical concentration transported to the basal compartment (Caco-2 cells): less than 1.5%; Steady-state cellular association (Caco-2 cells): approximately 13%
Clc1ccc(-c2cc(Cl)c(Cl)cc2Cl)cc1Cl [#118] | – | – | – | log P [4]: > 5
Clc1cc(Cl)c(-c2cc(Cl)c(Cl)cc2Cl)cc1Cl [#153] | – | – | – | log P [4]: > 5
Clc1cc(Cl)c(-c2cc(Cl)c(Cl)c(Cl)c2Cl)cc1Cl [#180] | – | – | – | log P [4]: > 5
Clc1ccc(Cl)c(-c2cc(Cl)ccc2Cl)c1 [PCB#52] | – | – | – | log P [4]: > 5

Source: paper PMC9086222 (RSC Advances, 2018)
